By IC50 is commonly meant the midpoint of a concentration-inhibition curve.

For assay [1], the target named is T1, Protein E7 (Human papillomavirus 16) (UniProt P03129).
T1 sequence (whole entry): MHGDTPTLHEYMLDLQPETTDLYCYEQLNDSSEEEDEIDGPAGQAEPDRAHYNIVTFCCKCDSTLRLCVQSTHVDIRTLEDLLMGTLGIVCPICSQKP
Description: Inhibition of Human papillomavirus type16 derived E7 in human CaSki cells assessed as decrease in cyclin-D1 protein expression at 2 to 4 uM after 48 hrs by Western blot analysis. The assay is classed as cell-based. The note with it: Ca-Ski. The method, boiled down:
(§1)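 Cells were seeded at 1 × 10^6 per 100 mm dish and treated next day with 2 or 4 μM for 48 h. They were trypsinised, PBS-washed and lysed in RIPA with protease inhibitors. Equal protein was run on SDS-PAGE and transferred to PVDF. Primary antibodies were used at 1:500, with BSA 3% for blocking and antibodies for CK2α, Rb and pRb, otherwise 5% milk in TBST. HRP secondary at 1:2000, chemiluminescence detection.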
(In general: A western blot detects proteins with antibodies after separation by electrophoresis.)

Assay [2] deals with C-33-A. Description: Cell cycle arrest in human C33A cells assessed as increase in p53 protein expression at 2 to 4 uM after 48 hr by Western lot analysis. The format is functional, cell-based. Summed up: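 Western blot. 1 × 10^6 cells were seeded per 100 mm dish and exposed the next day to 2 or 4 μM for 48 h. Cells were trypsinized and lysed in RIPA buffer with protease inhibitors. Equal protein was run on SDS-PAGE and transferred to PVDF, which was blocked in 5% milk/TBST. Anti-p53 and anti-p21 (also GAPDH) were used at 1:500 and HRP secondary at 1:2000; chemiluminescent detection.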

The target of assay [3] is Protein E6 (Human papillomavirus 16) (UniProt P03126). Description: Inhibition of Human papillomavirus type16 derived E6 in human CaSki cells assessed as increase in p21 protein expression at 2 to 4 uM after 48 hrs by Western blot analysis. The assay is classed as cell-based. Particulars: Ca-Ski. The method, boiled down:
as §1

For assay [4], the target named is Casein kinase II subunit alpha (Homo sapiens) (UniProt P68400). Description: Inhibition of CK2alpha in human SiHa cells at 2 to 4 uM after 48 hrs by Western blot analysis. The format is cell-based. Summed up: as §1
Assay [5] has as its system Ca-Ski. Description: Cell cycle arrest in human CaSki cells assessed as decrease in accumulation at S phase at 4 uM incubated up to 72 hrs by propidium iodide staining based flow cytometric analysis. The assay is classed as functional. The method, boiled down:
(§2)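 Cells in DMEM/10% FBS at 37 °C, 5% CO2 were given 4 μM for 24, 48 or 72 h, with DMSO as control. After trypsinization they were fixed in chilled 70% ethanol on ice for 30 min, treated with RNase A (1 mg/mL) for 30 min at room temperature, and stained with PI (20 μg/mL). At least 10 000 events were read by flow cytometry to give sub-G1, G0/G1, S and G2/M fractions; mean ± SEM.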
Background: A flow cytometer gives signals particle by particle.

Assay [6] has as its system C-33-A. Description: Induction of apoptosis in human C33A cells assessed as early apoptotic cells at 4 uM after 48 hrs by Annexin V-FITC/PI double staining based flow cytometric analysis (reference value: 12.9%). The assay is classed as functional.
Assay [7] relates to HeLa. Description: Antiproliferative activity against human HeLa cells assessed as reduction in cell viability after 48 hrs by CellTiter-Glo assay. The assay is classed as functional, cell-based. Summed up: (§3)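 ATP-based luminescent viability readout. Cells were grown in DMEM with 10% FBS, 2 mM L-glutamine and penicillin-streptomycin at 37 °C, 5% CO2. 2 × 10^4 cells/well were seeded, then exposed the next day to 0–40 μM for 24, 48 or 72 h. % viability = 100 × treated/control. IC50 was fitted from a sigmoid dose-response curve. Run at least three times in quadruplicate; mean ± SEM.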
For orientation: Cellular ATP, detected with luciferase, serves as a proxy for viable cell number.

For assay [8], the system named is C-33-A. Description: Cell cycle arrest in human C33A cells assessed as accumulation at G0/G1 phase at 4 uM after 48 hrs by propidium iodide staining based flow cytometric analysis (reference value: 54.6%). The assay is classed as functional. The method, boiled down:
as §2

The subject of assay [9] is C-33-A. Description: Cell cycle arrest in human C33A cells assessed as accumulation at G0/G1 phase at 4 uM after 72 hrs by propidium iodide staining based flow cytometric analysis (reference value: 60%). The assay is classed as functional. Summed up:
as §2

Assay [10] concerns HeLa. Description: Antiproliferative activity against human HeLa cells assessed as reduction in cell viability after 24 hrs by CellTiter-Glo assay. The format is functional, cell-based. Summed up: as §3
In assay [11] the test system is SiHa. Description: Cell cycle arrest in human SiHa cells assessed as accumulation at G0/G1 phase at 4 uM after 24 hrs by propidium iodide staining based flow cytometric analysis (reference value: 69.9%). The assay is classed as functional. Summed up: as §2
Assay [12] deals with Protein E6 (human papillomavirus 18) (UniProt P06463). Description: Inhibition of Human papillomavirus type18 derived E6 in human HeLa cells assessed as increase in p21 protein expression at 2 to 4 uM after 48 hrs by Western blot analysis. The format is cell-based. Summed up: as §1
Assay [13] deals with HeLa. Description: Cell cycle arrest in human HeLa cells assessed as accumulation at G0/G1 phase at 4 uM after 48 hrs by propidium iodide staining based flow cytometric analysis (reference value: 69.6%). The assay is classed as functional. The method, boiled down:
as §2

The test system of assay [14] is SiHa. Description: Cell cycle arrest in human SiHa cells assessed as accumulation at G2/M phase at 4 uM after 24 hrs by propidium iodide staining based flow cytometric analysis (reference value: 17%). The assay is classed as functional. Summed up: as §2
For assay [15], the system named is C-33-A. Description: Induction of apoptosis in human C33A cells assessed as late apoptotic cells at 4 uM after 48 hrs by Annexin V-FITC/PI double staining based flow cytometric analysis (reference value: 2.5%). The format is functional.
Assay [16] has as its system SiHa. Description: Cell cycle arrest in human SiHa cells assessed as increase in accumulation at G0/G1 phase at 4 uM incubated for 24 hrs by propidium iodide staining based flow cytometric analysis. The format is functional. Summed up:
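Cells in DMEM with 10% FBS, 2 mM L-glutamine, pen-strep, 37 °C, 5% CO2; seeded and left overnight, then treated at 4 μM with DMSO as control. Harvested by trypsin at 24, 48 or 72 h, fixed in chilled 70% ethanol 30 min on ice, RNase A (1 mg/mL) 30 min at room temperature, PI (20 μg/mL). Flow cytometry, ≥10 000 events, G0/G1, S, G2/M fractions; mean ± SEM.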

Assay [17] relates to C-33-A. Description: Induction of apoptosis in human C33A cells assessed as necrotic cells at 4 uM after 24 hrs by Annexin V-FITC/PI double staining based flow cytometric analysis. The format is functional.
Assay [18] deals with Protein E6 (Human papillomavirus 16) (UniProt P03126). Description: Inhibition of Human papillomavirus type16 derived E6 in human SiHa cells assessed as increase in p21 protein expression at 2 to 4 uM after 48 hrs by Western blot analysis. The assay is classed as cell-based. The method, boiled down:
as §1

The subject of assay [19] is Ca-Ski. Description: Cell cycle arrest in human CaSki cells assessed as accumulation at G2/M phase at 4 uM after 72 hrs by propidium iodide staining based flow cytometric analysis (reference value: 15.2%). The format is functional.
Assay [20] deals with SiHa. Description: Inhibition of colony formation in human SiHa cells at 2 to 4 uM afer 1 week by crystal violet staining based assay. The assay is classed as functional, cell-based. Summed up: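 Cells were grown in DMEM with 10% FBS, seeded at 1 × 10^3 cells/ml in six-well plates, incubated overnight, then exposed to 2 or 4 μM at 37 °C under 5% CO2 for one week. Colonies were fixed with 4% paraformaldehyde, stained with 0.5% crystal violet and photographed.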

In assay [21] the test system is SiHa. Description: Induction of apoptosis in human SiHa cells assessed as apoptotic cells at 4 uM after 48 hrs by Annexin V-FITC/PI double staining based flow cytometric analysis (reference value: 6.4%). The assay is classed as functional.
Assay [22] addresses Protein E6 (Human papillomavirus 16) (UniProt P03126). Description: Inhibition of Human papillomavirus type16 derived E6 in human CaSki cells assessed as increase in p53 protein expression at 2 to 4 uM after 48 hrs by Western blot analysis. The note with it: Ca-Ski. The format is cell-based. Summed up:
as §1

The source made the active and inactive calls. No cut-off for these calls is given here.

Protein E6 (Human papillomavirus 16), sequence (P03126 whole entry): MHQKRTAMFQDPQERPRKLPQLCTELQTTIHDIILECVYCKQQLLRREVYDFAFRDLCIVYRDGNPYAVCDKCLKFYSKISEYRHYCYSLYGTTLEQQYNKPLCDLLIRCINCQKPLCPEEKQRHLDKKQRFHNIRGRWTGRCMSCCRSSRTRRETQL
Casein kinase II subunit alpha (Homo sapiens), sequence (P68400 whole entry, looked up): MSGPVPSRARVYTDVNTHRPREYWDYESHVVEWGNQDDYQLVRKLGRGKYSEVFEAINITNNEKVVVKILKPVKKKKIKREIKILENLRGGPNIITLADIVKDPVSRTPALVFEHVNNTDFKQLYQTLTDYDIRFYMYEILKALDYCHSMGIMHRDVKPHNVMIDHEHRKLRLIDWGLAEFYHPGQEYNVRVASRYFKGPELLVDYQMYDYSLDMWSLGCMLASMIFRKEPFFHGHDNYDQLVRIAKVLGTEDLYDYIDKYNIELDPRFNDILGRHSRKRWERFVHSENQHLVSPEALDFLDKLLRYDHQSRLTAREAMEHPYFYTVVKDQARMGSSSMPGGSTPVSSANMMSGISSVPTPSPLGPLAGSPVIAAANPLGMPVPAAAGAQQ
Protein E6 (human papillomavirus 18), sequence (P06463 whole entry): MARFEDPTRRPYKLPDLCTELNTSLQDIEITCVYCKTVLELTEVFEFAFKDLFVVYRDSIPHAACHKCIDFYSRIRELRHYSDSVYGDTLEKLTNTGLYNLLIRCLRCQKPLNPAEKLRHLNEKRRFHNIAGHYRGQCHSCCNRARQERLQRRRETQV

As for `O[C@]12C=C(c3nccc4c3[nH]c3ccccc34)[C@@H]3CCN(CCCC/C=C\CC1)C[C@@]31C[C@@H]3/C=C\CCCCN3[C@H]12` [MANZAMINE A], the inhibition result in assay [1], in [3], in assay [4], in assay [18], in assay [20] and in assay [22] was “Active” in each case. In addition, the outcome in assay [2] was inactive. Further, the result in [5] was Active. Further, the Activity in assay [6] came to 9.7%; in assay [8], 44.2%; in [9], 34.2%; in assay [11], 85.3%; in [13], 63.9%; in [14], 9.2%. In addition, the Activity amounted to 15.7% in assay [15], 6.3% in [17], 10.2% in [19] and 33.6% in [21]. In addition, the half-inhibitory concentration (IC50) in assay [7] was 4 µM; in [10], 11.8 µM. For the same molecule, the inhibition entry in [12] is “inactive”. In addition, the “fold change (FC)” value in [16] came out at 1.2.

Source of the values: ChEMBL document CHEMBL4602675, “The Marine Natural Product Manzamine A Inhibits Cervical Cancer by Targeting the SIX1 Protein” (J Nat Prod, 2020).
